Test results: ChEMBL document CHEMBL4028860 (PLoS One, 2017)
Active and inactive are the calls of the source. The rule behind the calls is not given here.

Columns and labels:
[1] = system: THP-1; experiment: Cytotoxicity against human THP1 cells assessed as reduction in cell viability by CellTiterGlo assay; format: cell-based
[2] = target: T1, Cyclic GMP-AMP synthase (Homo sapiens, UniProt Q8N884); experiment: Inhibition of cGAS in human THP1 cells assessed as reduction in salmon sperm dsDNA-induced IFN-beta expression preincubated for 1 hr followed by dsDNA stimulation for 12 hrs by luciferase reporter gene assay; format: cell-based
[3] = target: T1, Cyclic GMP-AMP synthase; experiment: Inhibition of human cGAS (2 to 522 residues) expressed in Sf9 insect cells assessed as reduction in cGAMP level using ISD DNA as substrate in presence of ATP and GTP incubated for 1 hr followed by Cy5-labeled cGAMP addition measured after 1 hr by fluorescence polarization assay
Procedure, shortened: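 Enzyme reaction uses 100 nM cGAS, 100 nM ISD DNA, 1 mM ATP and 0.3 mM GTP in Hepes/NaCl/Tween-20/MgCl2 buffer, pH 7.5, with compounds. Run 1 h at room temperature, then stopped with 50 mM EDTA. Fluorescence polarization read with 620 nm excitation.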

T1 sequence (Q8N884 whole entry, the tested form may be a part): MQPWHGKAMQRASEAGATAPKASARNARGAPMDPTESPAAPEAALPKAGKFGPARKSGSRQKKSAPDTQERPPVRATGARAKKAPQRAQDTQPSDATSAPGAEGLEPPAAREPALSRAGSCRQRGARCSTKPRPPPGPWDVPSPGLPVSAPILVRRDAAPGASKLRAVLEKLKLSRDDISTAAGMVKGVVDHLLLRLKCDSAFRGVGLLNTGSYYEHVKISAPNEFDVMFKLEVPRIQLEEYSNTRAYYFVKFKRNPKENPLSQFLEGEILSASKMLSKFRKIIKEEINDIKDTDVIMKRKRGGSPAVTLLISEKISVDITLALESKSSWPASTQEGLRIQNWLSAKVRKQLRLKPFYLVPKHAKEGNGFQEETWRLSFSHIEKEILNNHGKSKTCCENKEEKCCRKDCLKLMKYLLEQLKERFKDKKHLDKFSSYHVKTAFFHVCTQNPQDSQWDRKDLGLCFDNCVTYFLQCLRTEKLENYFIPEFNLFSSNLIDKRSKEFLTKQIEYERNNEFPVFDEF

Row | Structure (SMILES) | Activity [1] | inhibition [2] | IC50 [3]
1 | O=C(NCCCNc1nc(Nc2cccc(NC(=O)N3CCCC3)c2)ncc1I)c1cccs1 [BX-795] | Non-Toxic | – | –
2 | O=C(O)CNC(=O)c1cnn2c(O)cc(-c3ccccc3)nc12 | Non-Toxic | inactive | –
3 | C[C@@H](CO)NC(=O)c1cnn2c(O)cc(-c3ccccc3)nc12 | Non-Toxic | inactive | –
4 | O=C(NCCO)c1cnn2c(O)cc(-c3ccccc3)nc12 | Non-Toxic | inactive | –
5 | Oc1cc(-c2ccccc2)nc2nnnn12 | – | – | 78 µM
6 | O=C(N[C@H]1CCCC[C@H]1C(=O)O)c1cnn2c(O)cc(-c3ccccc3)nc12 | Non-Toxic | – | –
